Reference: ChEMBL document CHEMBL1759883, “Synthesis and biological evaluation of indazole derivatives” (Eur J Med Chem, 2011)

Target: Nitric oxide synthase 1 (Rattus norvegicus, UniProt P29476)
Assay: Inhibition of nNOS in untreated Wistar rat striata assessed as inhibition of [3H]L-arginine to [3H]L-citrulline conversion by liquid scintillation counting

Nitric oxide synthase 1, sequence (P29476 whole entry): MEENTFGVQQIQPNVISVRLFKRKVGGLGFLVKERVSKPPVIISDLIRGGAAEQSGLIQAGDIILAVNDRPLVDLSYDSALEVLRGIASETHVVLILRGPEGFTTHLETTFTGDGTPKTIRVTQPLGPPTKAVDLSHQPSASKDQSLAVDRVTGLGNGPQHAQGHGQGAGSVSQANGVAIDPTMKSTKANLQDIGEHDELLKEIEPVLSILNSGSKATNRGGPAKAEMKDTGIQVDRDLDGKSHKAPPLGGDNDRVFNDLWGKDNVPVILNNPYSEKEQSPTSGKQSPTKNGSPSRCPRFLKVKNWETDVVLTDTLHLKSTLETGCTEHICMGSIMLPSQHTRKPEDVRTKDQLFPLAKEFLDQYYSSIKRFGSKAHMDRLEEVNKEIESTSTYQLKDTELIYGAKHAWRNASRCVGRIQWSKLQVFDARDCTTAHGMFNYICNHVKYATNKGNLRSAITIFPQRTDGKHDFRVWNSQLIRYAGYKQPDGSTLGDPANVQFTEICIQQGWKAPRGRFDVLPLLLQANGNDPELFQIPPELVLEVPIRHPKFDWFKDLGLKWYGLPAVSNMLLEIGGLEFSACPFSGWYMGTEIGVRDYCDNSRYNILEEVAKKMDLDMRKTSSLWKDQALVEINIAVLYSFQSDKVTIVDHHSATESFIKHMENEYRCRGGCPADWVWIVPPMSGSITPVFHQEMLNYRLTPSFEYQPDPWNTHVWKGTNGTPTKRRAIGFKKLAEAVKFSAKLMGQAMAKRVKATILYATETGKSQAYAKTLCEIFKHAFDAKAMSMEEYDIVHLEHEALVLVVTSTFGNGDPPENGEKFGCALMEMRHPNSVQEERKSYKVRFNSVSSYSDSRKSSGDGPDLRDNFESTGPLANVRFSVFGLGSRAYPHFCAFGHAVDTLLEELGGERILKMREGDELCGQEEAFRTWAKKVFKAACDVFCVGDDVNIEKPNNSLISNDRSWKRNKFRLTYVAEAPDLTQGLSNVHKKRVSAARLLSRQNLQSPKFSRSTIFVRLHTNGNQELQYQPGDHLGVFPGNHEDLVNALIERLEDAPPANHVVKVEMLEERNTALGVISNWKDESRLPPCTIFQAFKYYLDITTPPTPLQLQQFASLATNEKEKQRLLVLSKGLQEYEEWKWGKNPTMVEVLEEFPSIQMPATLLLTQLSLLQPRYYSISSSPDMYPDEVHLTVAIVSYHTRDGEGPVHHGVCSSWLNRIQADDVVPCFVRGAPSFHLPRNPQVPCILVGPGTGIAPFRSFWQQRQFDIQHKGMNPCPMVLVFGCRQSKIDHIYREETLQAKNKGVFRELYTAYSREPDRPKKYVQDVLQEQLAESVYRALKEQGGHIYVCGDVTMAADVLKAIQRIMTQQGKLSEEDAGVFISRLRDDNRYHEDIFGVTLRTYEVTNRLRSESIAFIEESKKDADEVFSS

| SMILES | IC50 |
| --- | --- |
| O=c1[nH][nH]c2ccccc12 | > 1000 µM |

Target: Nitric oxide synthase 1 (Rattus norvegicus) (UniProt P29476)
Assay: Inhibition of nNOS in untreated Wistar rat striata assessed as inhibition of [3H]L-arginine to [3H]L-citrulline conversion at 1 mM by liquid scintillation counting

Nitric oxide synthase 1 (Rattus norvegicus), sequence (P29476 whole entry): as above

| SMILES | inhibition |
| --- | --- |
| Cc1n[nH]c2c([N+](=O)[O-])c(F)cc(F)c12 | 90% |
| O=C(O)c1c(F)c(F)c2c(O)n[nH]c2c1F | 5.4% |
| O=[N+]([O-])c1c(F)cc(F)c2c(O)n[nH]c12 | 14.9% |
| Oc1n[nH]c2cc(F)cc(F)c12 | 11.1% |
| CCOC(=O)c1c(F)c(F)c(F)c2c(O)n[nH]c12 | 5.6% |
| Fc1c(F)c(F)c2[nH]ncc2c1F | 43.3% |
| CCc1n[nH]c2ccccc12 | 18.8% |
| Cc1n[nH]c2cc(F)cc(F)c12 | 52.1% |
| Cc1n[nH]c2c(F)c(F)ccc12 | 58.4% |
| O=C(O)c1c(F)c(F)c(F)c2c(O)n[nH]c12 | 11.1% |
| COC(=O)c1c(F)c(F)c(F)c2[nH]nc(O)c12 | 6.3% |
| O=C(O)c1c(F)c(F)c2[nH]nc(O)c2c1F | 12.1% |
| Cc1n[nH]c2c(F)c(F)c([N+](=O)[O-])cc12 | 85.4% |
| Oc1n[nH]c2c(F)c(F)ccc12 | 57.1% |
| Oc1n[nH]c2ccccc12 | 31.4% |
| CCOC(=O)c1c(F)c(F)c(F)c2[nH]nc(O)c12 | 1.2% |
| N#Cc1cccc2cn[nH]c12 | 88% |
| Cc1n[nH]c2ccccc12 | 33.7% |
| CCOC(=O)c1c(F)c(F)c2[nH]nc(O)c2c1F | 2.5% |
| FC(F)(F)c1n[nH]c2ccccc12 | 69.9% |
| O=[N+]([O-])c1cccc2c(O)n[nH]c12 | 18.9% |
| COC(=O)c1c(F)c(F)c2c(O)n[nH]c2c1F | 19.7% |
| O=C(O)c1c(F)c(F)c(F)c2[nH]nc(O)c12 | 1.8% |
| CCOC(=O)c1c(F)c(F)c2c(O)n[nH]c2c1F | 10.2% |
| COC(=O)c1c(F)c(F)c2[nH]nc(O)c2c1F | 13.3% |
| COC(=O)c1c(F)c(F)c(F)c2c(O)n[nH]c12 | 5.1% |
| c1ccc2[nH]ncc2c1 | 11.2% |

Species: Rattus norvegicus
Assay: Selectivity ratio of inhibition of iNOS in Wistar rat lung to inhibition of nNOS in Wistar rat striata

| SMILES | Ratio |
| --- | --- |
| O=[N+]([O-])c1c(F)cc(F)c2c(O)n[nH]c12 | 6 |
| Fc1c(F)c(F)c(-c2n[nH]c3c(F)c(F)c(F)c(F)c23)c(F)c1F | 10 |
| Fc1c(F)c(F)c2[nH]ncc2c1F | 2 |
| O=C(O)c1c(F)c(F)c(F)c2[nH]nc(O)c12 | 35 |

Target: Nitric oxide synthase, inducible (Rattus norvegicus) (UniProt Q06518)
Sequence (Q06518 whole entry): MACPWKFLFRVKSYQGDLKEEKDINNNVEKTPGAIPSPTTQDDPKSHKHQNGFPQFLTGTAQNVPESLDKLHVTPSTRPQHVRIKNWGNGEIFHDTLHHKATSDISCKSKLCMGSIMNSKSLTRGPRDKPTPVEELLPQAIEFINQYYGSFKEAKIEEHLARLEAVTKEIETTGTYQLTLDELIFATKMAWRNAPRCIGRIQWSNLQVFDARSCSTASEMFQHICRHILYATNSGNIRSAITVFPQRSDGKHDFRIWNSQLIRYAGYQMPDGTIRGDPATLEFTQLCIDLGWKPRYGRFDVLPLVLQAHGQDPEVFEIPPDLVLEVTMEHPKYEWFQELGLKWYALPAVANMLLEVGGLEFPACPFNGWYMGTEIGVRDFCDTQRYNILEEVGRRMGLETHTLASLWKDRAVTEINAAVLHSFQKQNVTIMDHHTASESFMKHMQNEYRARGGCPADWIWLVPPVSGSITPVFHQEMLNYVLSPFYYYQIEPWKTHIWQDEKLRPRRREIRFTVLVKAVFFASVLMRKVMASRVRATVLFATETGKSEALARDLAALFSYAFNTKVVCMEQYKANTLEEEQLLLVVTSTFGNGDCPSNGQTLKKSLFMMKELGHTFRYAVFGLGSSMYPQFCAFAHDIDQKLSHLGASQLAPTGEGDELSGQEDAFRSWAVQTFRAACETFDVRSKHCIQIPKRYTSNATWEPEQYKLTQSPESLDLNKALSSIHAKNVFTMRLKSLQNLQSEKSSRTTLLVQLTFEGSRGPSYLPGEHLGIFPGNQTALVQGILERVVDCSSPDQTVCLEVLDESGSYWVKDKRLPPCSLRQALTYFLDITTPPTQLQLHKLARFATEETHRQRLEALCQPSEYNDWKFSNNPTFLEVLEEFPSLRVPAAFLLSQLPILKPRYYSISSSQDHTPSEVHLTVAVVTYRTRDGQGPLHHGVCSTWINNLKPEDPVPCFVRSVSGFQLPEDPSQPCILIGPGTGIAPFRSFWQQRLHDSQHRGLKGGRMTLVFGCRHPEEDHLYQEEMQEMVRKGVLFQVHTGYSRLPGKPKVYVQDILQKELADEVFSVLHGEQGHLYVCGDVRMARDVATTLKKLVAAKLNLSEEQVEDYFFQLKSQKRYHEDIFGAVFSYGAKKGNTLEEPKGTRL
Assay: Inhibition of iNOS in LPS-stimulated Wistar rat lung assessed as inhibition of [3H]L-arginine to [3H]L-citrulline conversion at 1 mM by liquid scintillation counting
Summary of the method: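 Lungs from male Wistar rats (220–250 g) taken 6 h after i.v. LPS (10 mg/kg in saline), homogenized in Tris buffer pH 7.6 with protease inhibitors, and spun at 2500g. The supernatant was incubated 30 min at 37 °C with 10 µM L-arginine plus 40 nM L-³H-arginine, cofactors, 0.75 mM NADPH (final) and 10 mM EDTA. ³H-citrulline was isolated on Dowex-50W; compounds at 1 mM.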

| SMILES | inhibition |
| --- | --- |
| Cc1n[nH]c2c([N+](=O)[O-])c(F)cc(F)c12 | 92% |
| O=C(O)c1c(F)c(F)c2c(O)n[nH]c2c1F | 42% |
| O=[N+]([O-])c1c(F)cc(F)c2c(O)n[nH]c12 | 91% |
| Oc1n[nH]c2cc(F)cc(F)c12 | 48.1% |
| CCOC(=O)c1c(F)c(F)c(F)c2c(O)n[nH]c12 | 43.7% |
| Fc1c(F)c(F)c2[nH]ncc2c1F | 98.7% |
| Cc1n[nH]c2cc(F)cc(F)c12 | 74.3% |
| Cc1n[nH]c2c(F)c(F)ccc12 | 69.2% |
| O=C(O)c1c(F)c(F)c(F)c2c(O)n[nH]c12 | 40.7% |
| COC(=O)c1c(F)c(F)c(F)c2[nH]nc(O)c12 | 22.6% |
| O=C(O)c1c(F)c(F)c2[nH]nc(O)c2c1F | 16.3% |
| Cc1n[nH]c2c(F)c(F)c([N+](=O)[O-])cc12 | 95.6% |
| Oc1n[nH]c2c(F)c(F)ccc12 | 89.1% |
| Oc1n[nH]c2ccccc12 | 55.1% |
| CCOC(=O)c1c(F)c(F)c(F)c2[nH]nc(O)c12 | 38.7% |
| COc1cccc2c[nH]nc12 | 70% |
| N#Cc1cccc2cn[nH]c12 | 80% |
| Cc1n[nH]c2ccccc12 | 77.4% |
| CCOC(=O)c1c(F)c(F)c2[nH]nc(O)c2c1F | 51.8% |
| FC(F)(F)c1n[nH]c2ccccc12 | 80.1% |
| O=[N+]([O-])c1cccc2c(O)n[nH]c12 | 8.2% |
| COC(=O)c1c(F)c(F)c2c(O)n[nH]c2c1F | 46.2% |
| O=C(O)c1c(F)c(F)c(F)c2[nH]nc(O)c12 | 62.6% |
| CCOC(=O)c1c(F)c(F)c2c(O)n[nH]c2c1F | 53.5% |
| COC(=O)c1c(F)c(F)c2[nH]nc(O)c2c1F | 48.9% |
| COC(=O)c1c(F)c(F)c(F)c2c(O)n[nH]c12 | 49.6% |
| c1ccc2[nH]ncc2c1 | 45% |
